Data: ChEMBL document CHEMBL3616437, “Thiazole compounds with activity against Cryptococcus gattii and Cryptococcus neoformans in vitro” (Eur J Med Chem, 2015)
≈ marks a conversion by molar mass, not a printed value.

What was measured:
Cryptococcus neoformans [1] = experiment: Antifungal activity against Cryptococcus neoformans F10 after 48 to 72 hrs by broth microdilution method; assay type: functional
How it was run: (§1)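 CLSI M27-A3 broth microdilution. Isolates subcultured twice on SDA, 48 h at 35°C. Saline suspension adjusted to 70% transmittance at 530 nm, then diluted to 1-5 x10^3 cells/mL in RPMI with L-glutamine, 0.165 M MOPS, pH 7.0. Compounds in DMSO, tested at […]. 35°C for 48-72 h. MIC read visually as the lowest concentration giving an optically clear well.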

Vero = experiment: Cytotoxicity against African green monkey Vero cells assessed as cell viability measured after 48 hrs by MTT assay; assay type: cell-based; conditions: Chlorocebus sabaeus
How it was run: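 VERO cells in D-MEM with 5% FBS, used up to 20 passages. Seeded 1 x 10^4 cells/well, pre-incubated 24 h at 37°C. Exposed 48 h at 37°C, 5% CO2, to eight nonserial dilutions from 100 to 0.0128 µM, with 0.5% DMSO control. MTT reduction read-out, corrected for background and blank. IC50 reported as median with 95% CI. Triplicate, two independent experiments.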

[2] = tested on: Cryptococcus gattii species complex; experiment: Antifungal activity against Cryptococcus gattii 1913ER after 48 to 72 hrs by broth microdilution method; assay type: functional, Cryptococcus bacillisporus
How it was run: (§2)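 CLSI M27-A3 broth microdilution in RPMI with L-glutamine, buffered to pH 7.0 with 0.165 M MOPS. Colonies grown twice on SDA, 48 h at 35°C. Inoculum set to 70% transmittance at 530 nm, then diluted to 1-5 x10^3 cells/mL. Test agents dissolved in DMSO, serially diluted, tested at 0.1 to 62.5 µM. Plates held at 35°C for 48-72 h. MIC is the lowest concentration giving an optically clear well, read visually against drug-free growth controls.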

Cryptococcus neoformans [3] = experiment: Antifungal activity against Cryptococcus neoformans ATCC 24067 after 48 to 72 hrs by broth microdilution method; assay type: functional; how it was run: as §1
[4] = tested on: Cryptococcus gattii species complex; experiment: Antifungal activity against Cryptococcus gattii L24/01 after 48 to 72 hrs by broth microdilution method; assay type: functional, Cryptococcus bacillisporus; how it was run: as §2
Cryptococcus neoformans [5] = experiment: Antifungal activity against Cryptococcus neoformans 28JF after 48 to 72 hrs by broth microdilution method; assay type: functional; how it was run: as §1
Cryptococcus neoformans [6] = experiment: Antifungal activity against Cryptococcus neoformans 96806 after 48 to 72 hrs by broth microdilution method; assay type: functional; how it was run: as §1
[7] = Cytotoxicity against C57BL/6 mouse peritoneal macrophages assessed as cell viability measured after 48 hrs by MTT assay; assay type: cell-based; conditions: C57BL/6, Peritoneal macrophage cell
How it was run: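 Thioglycollate-elicited peritoneal macrophages from male C57BL/6 mice, 6–8 weeks old, in RPMI with 10% FBS. Seeded 1 x 10^5 cells/well, pre-incubated 24 h at 37°C. Exposed 48 h at 37°C, 5% CO2, to eight nonserial dilutions from 100 to 0.0128 µM, with 0.5% DMSO control. MTT read-out, % inhibition versus DMSO control. IC50 reported as median with 95% CI. Triplicate, two independent experiments.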

Cryptococcus neoformans [8] = experiment: Ratio of compound MIC for Cryptococcus neoformans VM-MCMMPI in presence of fluconazole to compound MIC for Cryptococcus neoformans VM-MCMMPI in absence of fluconazole by checkerboard microtiter test; assay type: functional
How it was run: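 Checkerboard microdilution: eight two-fold dilutions of test compound (0.11 to 15.6 µM) crossed with amphotericin B (0.025 to 3.9 µM, in DMSO) or fluconazole (0.48 to 62.5 µM, in water). Inoculum per CLSI M27-A3 in RPMI-MOPS pH 7.0, 1-5 x10^3 cells/mL. Growth 48 to 72 h. Effective MIC is the combination concentration giving complete inhibition. FICs derived from MICs in combination versus alone.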

Cryptococcus neoformans [9] = experiment: Antifungal activity against Cryptococcus neoformans VM-MCMMPI after 48 to 72 hrs by broth microdilution method; assay type: functional; how it was run: as §1
[10] = tested on: Cryptococcus gattii species complex; experiment: Antifungal activity against Cryptococcus gattii LMM818 after 48 to 72 hrs by broth microdilution method; assay type: functional, Cryptococcus bacillisporus; how it was run: as §2
[11] = tested on: Cryptococcus gattii species complex; experiment: Antifungal activity against Cryptococcus gattii 135L/03 after 48 to 72 hrs by broth microdilution method; assay type: functional, Cryptococcus bacillisporus; how it was run: as §2
[12] = tested on: Cryptococcus bacillisporus; experiment: Antifungal activity against Cryptococcus gattii ATCC 32608 after 48 to 72 hrs by broth microdilution method; assay type: functional; how it was run: as §2
[13] = Selectivity index, ratio of IC50 for African green monkey Vero cells to MIC for Cryptococcus neoformans ATCC 24067; assay type: toxicity, cell-based
[14] = tested on: Cryptococcus gattii species complex; experiment: Antifungal activity against Cryptococcus gattii 196L/03 after 48 to 72 hrs by broth microdilution method; assay type: functional, Cryptococcus bacillisporus; how it was run: as §2
[15] = tested on: Cryptococcus gattii species complex; experiment: Antifungal activity against Cryptococcus gattii 547/OTTI-97-PI-10 after 48 to 72 hrs by broth microdilution method; assay type: functional, Cryptococcus bacillisporus; how it was run: as §2
[16] = tested on: Cryptococcus gattii species complex; experiment: Antifungal activity against Cryptococcus gattii L28/02 after 48 to 72 hrs by broth microdilution method; assay type: functional, Cryptococcus bacillisporus; how it was run: as §2
[17] = Selectivity index, ratio of IC50 for C57BL/6 mouse peritoneal macrophages to MIC for Cryptococcus neoformans ATCC 24067
How it was run: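 SI = IC50/MIC. Thioglycollate-elicited peritoneal macrophages from C57BL/6 mice are seeded at 1 x 10^5/well. They are exposed for 48 h at 37°C to eight concentrations from 100 to 0.0128 µM. Viability read by MTT versus 0.5% DMSO control, triplicate in two experiments.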

Cryptococcus neoformans [18] = experiment: Antifungal activity against Cryptococcus neoformans 5396 after 48 to 72 hrs by broth microdilution method; assay type: functional; how it was run: as §1
[19] = tested on: Cryptococcus gattii species complex; experiment: Antifungal activity against Cryptococcus gattii ICB181 after 48 to 72 hrs by broth microdilution method; assay type: functional, Cryptococcus bacillisporus; how it was run: as §2
Cryptococcus neoformans [20] = experiment: Antifungal activity against Cryptococcus neoformans 27JF after 48 to 72 hrs by broth microdilution method; assay type: functional; how it was run: as §1
[21] = tested on: Cryptococcus gattii species complex; experiment: Antifungal activity against Cryptococcus gattii 23/10993 after 48 to 72 hrs by broth microdilution method; assay type: functional, Cryptococcus bacillisporus; how it was run: as §2
Cryptococcus neoformans [22] = experiment: Antifungal activity against Cryptococcus neoformans ATCC 62066 after 48 to 72 hrs by broth microdilution method; assay type: functional
Cryptococcus neoformans [23] = experiment: Antifungal activity against Cryptococcus neoformans LMM820 after 48 to 72 hrs by broth microdilution method; assay type: functional; how it was run: as §1
Cryptococcus neoformans [24] = experiment: Antifungal activity against Cryptococcus neoformans ATCC 28957 after 48 to 72 hrs by broth microdilution method; assay type: functional; how it was run: as §1
[25] = tested on: Cryptococcus gattii species complex; experiment: Antifungal activity against Cryptococcus gattii L27/01 after 48 to 72 hrs by broth microdilution method; assay type: functional, Cryptococcus bacillisporus; how it was run: as §2
Cryptococcus neoformans [26] = experiment: Antifungal activity against Cryptococcus neoformans WP after 48 to 72 hrs by broth microdilution method; assay type: functional; how it was run: as §1
Cryptococcus neoformans [27] = experiment: Antifungal activity against Cryptococcus neoformans CN31 after 48 to 72 hrs by broth microdilution method; assay type: functional; how it was run: as §1

**Q.** What does the source list for COc1ccc(-c2csc(N/N=C(\C)CCO)n2)cc1?
**A.** MFC (Cryptococcus neoformans [1]): 3.9 µM (≈ 1.14 µg/mL); MIC (Cryptococcus neoformans [1]): 0.7 µM (≈ 0.204 µg/mL); IC50 (Vero): > 100 µM; MFC [2]: 1.9 µM (≈ 0.554 µg/mL); MIC [2]: 0.9 µM (≈ 0.262 µg/mL); MIC (Cryptococcus neoformans [3]): 0.45 µM (≈ 0.131 µg/mL); MFC [4]: 3.9 µM (≈ 1.14 µg/mL); MIC [4]: 1.4 µM (≈ 0.408 µg/mL); MFC (Cryptococcus neoformans [5]): 3.9 µM (≈ 1.14 µg/mL); MIC (Cryptococcus neoformans [5]): 0.6 µM (≈ 0.175 µg/mL); MFC (Cryptococcus neoformans [6]): 3.9 µM (≈ 1.14 µg/mL); MIC (Cryptococcus neoformans [6]): 0.9 µM (≈ 0.262 µg/mL); IC50 [7]: > 100 µM; fractional inhibitory concentration index (FICI) (Cryptococcus neoformans [8]): 4.33; MFC (Cryptococcus neoformans [9]): 3.9 µM (≈ 1.14 µg/mL); MIC (Cryptococcus neoformans [9]): 0.5 µM (≈ 0.146 µg/mL); MFC [10]: 3.9 µM (≈ 1.14 µg/mL); MIC [10]: 1.4 µM (≈ 0.408 µg/mL); MFC [11]: 3.9 µM (≈ 1.14 µg/mL); MIC [11]: 0.9 µM (≈ 0.262 µg/mL); MFC [12]: 3.9 µM (≈ 1.14 µg/mL); MIC [12]: 1.4 µM (≈ 0.408 µg/mL); selectivity ratio [13]: 111; MFC [14]: 3.9 µM (≈ 1.14 µg/mL); MIC [14]: 1.4 µM (≈ 0.408 µg/mL); MFC [15]: 3.9 µM (≈ 1.14 µg/mL); MIC [15]: 1.7 µM (≈ 0.495 µg/mL); MFC [16]: 3.9 µM (≈ 1.14 µg/mL); MIC [16]: 1.4 µM (≈ 0.408 µg/mL); Ratio [17]: 222; MFC (Cryptococcus neoformans [18]): 3.9 µM (≈ 1.14 µg/mL); MIC (Cryptococcus neoformans [18]): 0.5 µM (≈ 0.146 µg/mL); MFC [19]: 1.9 µM (≈ 0.554 µg/mL); MIC [19]: 0.7 µM (≈ 0.204 µg/mL); MFC (Cryptococcus neoformans [20]): 7.8 µM (≈ 2.27 µg/mL); MIC (Cryptococcus neoformans [20]): 1.2 µM (≈ 0.35 µg/mL); MFC [21]: 3.9 µM (≈ 1.14 µg/mL); MIC [21]: 1.4 µM (≈ 0.408 µg/mL); MFC (Cryptococcus neoformans [22]): 15.6 µM (≈ 4.55 µg/mL); MIC (Cryptococcus neoformans [22]): 0.6 µM (≈ 0.175 µg/mL); MFC (Cryptococcus neoformans [23]): 3.9 µM (≈ 1.14 µg/mL); MIC (Cryptococcus neoformans [23]): 0.5 µM (≈ 0.146 µg/mL); MFC (Cryptococcus neoformans [24]): 3.9 µM (≈ 1.14 µg/mL); MIC (Cryptococcus neoformans [24]): 0.6 µM (≈ 0.175 µg/mL); MFC [25]: 1.9 µM (≈ 0.554 µg/mL); MIC [25]: 0.8 µM (≈ 0.233 µg/mL); MFC (Cryptococcus neoformans [26]): 3.9 µM (≈ 1.14 µg/mL); MIC (Cryptococcus neoformans [26]): 0.9 µM (≈ 0.262 µg/mL); MFC (Cryptococcus neoformans [27]): 7.8 µM (≈ 2.27 µg/mL); MIC (Cryptococcus neoformans [27]): 0.5 µM (≈ 0.146 µg/mL)
